Shown are actives, neighbours in structure and some others; about 1.3% of the full set was active somewhere.
NR2E3 ag-1 – NR2E3 (human) agonism; inhibition of corepressor binding, % at 4.78 µM; Q9Y5X4; AID 2300; GST-NR2E3/biotin-RetCOR TR-FRET, 1536-well; actives 0.12% (n = 320,000);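 active = percent inhibition above the cutoff of mean plus 3 SD of all tested compounds, set per screening campaign, cut at about 20% in these data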;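 also: 0% = DMSO wells and 100% = biotin wells as full block of FRET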
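Material: NR2E3–RetCOR corepressor complex / Incubation: Compound–protein incubation for 5 h at 4 °C / Dosing: compound at 4.8 µM, single dose / Detection: time-resolved FRET / Benchmarks: high control biotin, low control 0.6% DMSO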
NR2E3 ag-2 – agonists of human NR2E3 nuclear receptor | Q9Y5X4 | CHO-S Gal4-NCOR/VP16-NR2E3 two-hybrid, luciferase | inhibition of corepressor binding, % at 3.98 µM | actives 0.35% (n = 360,000) | AID 602229;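 active = inhibition above the mean of all tested compounds plus 3 SD, cut at about 70% in these data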;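 also: 0% = DMSO with NR2E3 transfected cells and 100% = cells lacking NR2E3 construct; higher means lower luciferase signal from less NR2E3 corepressor binding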
PP5 inh – inhibitors of human protein phosphatase 5 (PP5). actives 0.18% (n = 320,000). inhibition, % at 6.7 µM. P53041. purified PP5c, OMFP substrate fluorescence;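 active = inhibition above the campaign's mean inhibition across all tested compounds plus 3 SD, cut at about 9.5% in these data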;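 also: 0% = DMSO only and 100% = 100 µM cantharidin control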
Target sequence (P53041 whole entry, looked up): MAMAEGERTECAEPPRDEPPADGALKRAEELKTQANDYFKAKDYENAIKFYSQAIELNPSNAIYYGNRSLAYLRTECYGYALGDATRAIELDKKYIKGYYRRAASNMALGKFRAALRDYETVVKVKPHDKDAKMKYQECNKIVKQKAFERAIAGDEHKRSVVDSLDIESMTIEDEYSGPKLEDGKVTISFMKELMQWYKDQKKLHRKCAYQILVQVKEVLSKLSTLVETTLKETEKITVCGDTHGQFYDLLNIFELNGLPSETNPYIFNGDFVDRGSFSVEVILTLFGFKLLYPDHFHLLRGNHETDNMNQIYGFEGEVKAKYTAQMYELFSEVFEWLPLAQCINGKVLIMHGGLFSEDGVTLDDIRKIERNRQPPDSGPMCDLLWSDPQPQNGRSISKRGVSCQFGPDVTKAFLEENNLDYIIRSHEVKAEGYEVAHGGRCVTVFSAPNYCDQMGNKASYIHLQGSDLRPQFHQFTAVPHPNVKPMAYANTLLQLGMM
PP1 inh – PP1-alpha (human) inhibition in PP5 counter-screen. P62136. purified PP1alpha, OMFP fluorescence. inhibition, % at 6.7 µM. actives 0.9% (n = 320,000);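 active = inhibition above the mean inhibition of all tested compounds plus 3 SD, computed separately for each screening campaign, cut at about 15% in these data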
PP1 inh confirm – human PP1 phosphatase inhibition, confirmation; inhibition, % at 6.7 µM; shares compounds with PP1 inh; actives 52% (n = 1,900); purified PP1alpha, OMFP substrate fluorescence; AID 2358;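 active = mean PP1 inhibition above a set limit taken from the earlier primary screen, cut at about 15% in these data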
PP5 counter – counter-screen for PP1 inhibitors: human PP5 phosphatase inhibition. shares compounds with PP1 inh. actives 4% (n = 1,900). purified PP5c, OMFP fluorescence. inhibition, % at 6.7 µM;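 active = mean PP5 inhibition over triplicate wells above about 9.5% taken from the earlier PP1 screen, limit read from the data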
Starred values were filed as active, the others as inactive; x = not tested or not shown.

SMILES	NR2E3 ag-1	NR2E3 ag-2	PP5 inh	PP1 inh	PP1 inh confirm	PP5 counter
N#Cc1nc(-c2ccc(OCc3ccccc3)cc2)oc1NCCCn1ccnc1	-1	-10	5	21*	9	1
Nc1nn2c(-c3ccccc3)cc(=O)[nH]c2c1N=Nc1ccc(O)cc1	-2	-27	3	28*	20*	1
CC(C)(C)c1cc(NCCCn2ccnc2)n2ncc(-c3ccccc3)c2n1	3	-127	2	21*	14	3
Cc1ccc(C(=O)OCC(=O)c2ccc(S(=O)(=O)N3CCCCC3)cc2)o1	-7	2	2	66*	0	-2
O=C(N=Nc1c(O)[nH]c2ccccc12)Nc1ccccc1	x	-106	x	x	x	x
Cc1cc(C)cc(NC(=O)/C=C/c2ccc([N+](=O)[O-])s2)c1	2	-10	1	1	x	x
CC(C)(C)c1ccc(C(=O)Nc2ncn[nH]2)cc1	3	-94	0	26*	6	-6
Cc1cccc(C(=O)OCC(=O)c2c(N)n(CC(C)C)c(=O)n(C)c2=O)c1O	5	-29	3	0	x	x
CCOC(=O)c1sc(N2C(=O)C(O)=C(C(=O)c3ccc(C)o3)C2c2cccc([N+](=O)[O-])c2)nc1C (centres undefined)	5	-2	3	35*	21*	-2
Cc1cccc(N2CSC3=C(C#N)C(c4ccc(C)o4)CC(=O)N3C2)c1 (centres undefined)	4	x	5	20*	16*	3
Cn1ncc2c(=O)[nH]cnc21	2	-19	-1	-3	x	x
O=c1cc(-c2ccco2)nc(SCc2cccc(Cl)c2)[nH]1	5	7	2	18*	12	1
Cc1cccc(N2CCN(C(=O)c3ccc4c(c3)NC(=O)C(CSCc3cccc(F)c3)N4)CC2C)c1 (centres undefined)	0	8	2	15	x	x
Cc1ccc(C2CC(c3cccs3)=NN2C(=O)CSc2nc(=O)n3ccc(C)cc3n2)cc1 (centres undefined)	1	-12	-2	22*	16*	2
COc1cccc(/C=N/Nc2ncnc(Cl)c2N)c1O	-3	-29	-1	26*	32*	-2
CN(C)CCNC(=O)c1ccc(-c2cnn(C)c2)c2ccoc12	x	-35	x	x	x	x
COCCN1C(=O)Cc2c1nc(N)c1c(N)nc(N3CCN(c4ccc(F)cc4)CC3)c(C#N)c21	-1	-4	1	19*	8	7
COC(=O)c1cccc(C(=O)N2CCCC(CCC(=O)N(C)CCc3ccccn3)C2)c1 (centres undefined)	2	-18	2	-2	x	x
O=C(N/N=C/c1ccncc1)c1sc2ccccc2c1Cl	1	-12	-2	1	x	x
COc1ccc(NC(=O)Nc2cnccn2)c(OC)c1	-1	-9	2	-2	x	x
CCCC(=O)NC(c1ccc(Cl)cc1)c1ccc2cccnc2c1O (centres undefined)	1	-2	4	23*	20*	-5
COc1ccc2c(Cl)c(C(=O)NCCCn3ccnc3)sc2c1Cl	-7	11	-3	18*	3	-4
CC1CCCN(C(=O)COC(=O)c2ccc3[nH]c4c(c3c2)CCCC4)C1 (centres undefined)	0	-22	1	-2	x	x
O=c1[nH]n2c(=O)c3c([nH]c2c1N=Nc1cccc(C(F)(F)F)c1)CCCC3	-2	23	1	26*	24*	0
CCCCC(=O)NC(c1ccc(N(C)C)cc1)c1ccc2cccnc2c1O (centres undefined)	7	4	1	29*	21*	-4
Cc1ccc(C)c(S(=O)(=O)N2CCN(Cc3ccc(O)c4ncccc34)CC2)c1	5	-22	6	31*	30*	-7
Cc1cc(N2CCCCC2C)nc(-c2ccccc2O)n1 (centres undefined)	0	-19	0	-2	x	x
C=CCOC(=O)C1=C(C)NC(SCC(=O)Nc2nccs2)=C(C#N)C1c1ccc(Cl)cc1 (centres undefined)	1	-16	1	23*	7	3

Screening results (PubChem)
